Screening data (PubChem)
Only some compounds are listed: those with a hit (about 5.8% of all), similar ones and a draw of the others.
IDH1 mut inh = blocks human IDH1 R132H reductase activity. O75874. diaphorase/resazurin fluorescence, 60 min. hit rate 0.18% among 70,000. inhibition, % at 10 µM; in the data active = inhibition above about 34%;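 also: 0% = DMSO and 100% = no enzyme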
Target sequence (O75874 whole entry R132H): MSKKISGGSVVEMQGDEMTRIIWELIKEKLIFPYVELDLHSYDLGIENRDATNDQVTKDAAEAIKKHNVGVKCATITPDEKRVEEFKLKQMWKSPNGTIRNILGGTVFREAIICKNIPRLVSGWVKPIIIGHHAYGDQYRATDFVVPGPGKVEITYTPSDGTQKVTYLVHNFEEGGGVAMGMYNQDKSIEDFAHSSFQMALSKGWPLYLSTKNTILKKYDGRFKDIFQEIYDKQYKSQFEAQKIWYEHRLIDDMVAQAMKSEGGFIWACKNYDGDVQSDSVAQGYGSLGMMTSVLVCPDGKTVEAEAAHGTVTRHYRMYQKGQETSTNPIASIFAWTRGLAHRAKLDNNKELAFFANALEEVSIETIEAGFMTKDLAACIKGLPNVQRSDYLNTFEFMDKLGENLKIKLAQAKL
Pf Dd2 growth = inhibitors of Plasmodium falciparum Dd2 growth; P. falciparum Dd2 growth, SYBR Green, 72 h; active compounds read low; activity change, % at 10 µM; hit rate 2.3% among 94,000; AID 1159554; in the data active = activity change below about -80%
GASC1 inh = KDM4C (human) demethylase inhibition; hit rate 0.15% among 96,000; inhibition, % at 12.5 µM; Q9H3R0; GST-KDM4C 2-372, H3K9me3 peptide, LANCE TR-FRET;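 active = mean replicate inhibition above about 25%, with at least 55% of replicates also reaching it, limit read from the data, passing the limit was not always enough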
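System – N-terminal GST-fused human GASC-1 (KDM4C) fragment, residues 2-372 · Input – enzyme final amount 10 nM · Technique – LANCE TR-FRET, Eu antibody, ULight-streptavidin, EDTA, ex 340 nm, em 618/671 nm · Medium – HEPES buffer, pH 7.5, plus ascorbate · Incubation – enzyme reaction 30 min, then detection 60 min, both room temperature · Reagent – H3K9me3 peptide with Fe(II)/2OG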
T cruzi growth = blocks T. cruzi growth in NIH3T3 culture. T. cruzi beta-gal in NIH3T3, GalScreen luminescence, 90 h. hit rate 5.9% among 77,000. inhibition, % at 8.34 µM;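 active = mean inhibition above about 93%, with at least 55% of replicates each passing it, limit read from the data, passing the limit was not always enough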
Numbers without * were called inactive; u = inconclusive; x = no result given.

SMILES	IDH1 mut inh	Pf Dd2 growth	GASC1 inh	T cruzi growth
COc1ccc(NC(=O)Nc2ccc3c(c2)C(=O)N([C@H](C)CO)C[C@@H](C)[C@@H](CN(C)C(=O)NC(C)C)O3)cc1	-1	-5	1	3
CCCNC(=O)C[C@@H]1C[C@H]2c3cc(NC(=O)CC4CC4)ccc3O[C@H]2[C@H](CO)O1	u	-1	41*	-50
CCCN(C)C[C@H]1OCCCC[C@@H](C)Oc2ccc(NC(=O)c3ccncc3)cc2C(=O)N([C@H](C)CO)C[C@@H]1C	0	-19	4	64
COc1ccc(-n2c(C)c(C(C)=O)c3cc(OCC(N)=O)ccc32)cc1	0	x	x	x
COc1ccc(NC(=O)Nc2ccc3c(c2)C(=O)N([C@H](C)CO)C[C@H](C)[C@H](CN(C)Cc2ccc(C(=O)Nc4ccccc4N)cc2)O3)cc1	0	-79	0	x
O=C(C[C@H]1CC[C@H]2[C@@H](COC[C@@H](O)CN2S(=O)(=O)c2cccc(Cl)c2)O1)Nc1ccccc1	x	7	0	15
COc1ccc(NC(=O)N(C)C[C@H]2OCCCC[C@H](C)Oc3ccc(NC(=O)Cc4ccccc4)cc3C(=O)N([C@@H](C)CO)C[C@H]2C)cc1	x	-69	-1	14
C[C@H](CO)N1C[C@H](C)[C@@H](CN(C)C(=O)Nc2ccccc2)OCCCC[C@H](C)Oc2ccc(NS(=O)(=O)c3ccccc3)cc2C1=O	x	-36	8	x
C[C@H](O)C#Cc1cnc2c(c1)C(=O)N([C@H](C)CO)C[C@H](C)[C@@H](CN(C)C(=O)CC1CC1)O2	2	x	0	-10
Cc1noc(C)c1S(=O)(=O)N(C)C[C@H]1OCCCC[C@H](C)Oc2ccc(NC(=O)c3ccccc3)cc2C(=O)N([C@@H](C)CO)C[C@@H]1C	x	-86*	-2	67
COc1ccc(NC(=O)N(C)C[C@H]2OCCCC[C@@H](C)Oc3ccc(NC(=O)Nc4ccc(C(F)(F)F)cc4)cc3C(=O)N([C@H](C)CO)C[C@H]2C)cc1	x	-83*	1	116*
CO[C@@H]1CN(C)C(=O)c2cc(NC(=O)NC(C)C)ccc2OC[C@@H](C)N(Cc2ccccn2)C[C@H]1C	0	27	0	-35
C[C@H](CO)N1C[C@H](C)[C@@H](CN(C)Cc2ccc(-c3ccccc3)cc2)Oc2ccc(NC(=O)Nc3ccc4c(c3)OCO4)cc2CC1=O	0	-82*	0	56
C[C@@H]1CN([C@H](C)CO)C(=O)Cc2cc(N(C)C)ccc2O[C@@H]1CN(C)C(=O)Nc1ccc2c(c1)OCO2	-1	5	2	20
Cc1noc(C)c1S(=O)(=O)Nc1ccc2c(c1)C(=O)N([C@H](C)CO)C[C@H](C)[C@@H](CN(C)Cc1ccc(C(=O)Nc3ccccc3N)cc1)OCCCC[C@@H](C)O2	x	u	1	x
O=C(NCC[C@H]1CC[C@@H](NC(=O)c2ccccc2F)[C@H](CO)O1)c1ccc2c(c1)OCO2	0	-9	1	9
C[C@H]1CN([C@@H](C)CO)C(=O)c2cccc(NC(=O)CCCCCC(=O)Nc3ccccc3N)c2O[C@H]1CN(C)Cc1ccc(Cl)c(Cl)c1	0	-88*	-2	x
C[C@@H]1CN([C@H](C)CO)C(=O)c2cc(NC(=O)Cc3ccccc3)ccc2O[C@@H](C)CCCCO[C@H]1CN(C)Cc1ccc(Cl)c(Cl)c1	3	-84*	1	91
O=C(C[C@H]1C[C@H]2c3cc(NC(=O)Cc4ccncc4)ccc3O[C@H]2[C@H](CO)O1)NCc1ccccc1	0	-89*	-2	6
C[C@@H]1CCCCO[C@H](CN(C)C(=O)Nc2cccc3ccccc23)[C@@H](C)CN([C@@H](C)CO)C(=O)c2cc(NS(=O)(=O)c3ccccc3)ccc2O1	1	-88*	0	x
C[C@H]1CN([C@@H](C)CO)S(=O)(=O)c2ccc(C#CCN(C)C)cc2O[C@H]1CN(C)Cc1cccnc1	7	-5	2	86
C[C@@H]1CN([C@H](C)CO)C(=O)c2cccc(NC(=O)NC3CCCCC3)c2O[C@@H]1CN(C)Cc1ccc(C(=O)Nc2ccccc2N)cc1	x	-84*	0	77
C[C@H]1CN([C@@H](C)CO)C(=O)c2c(c3ccccc3n2C)-c2ccccc2CO[C@H]1CN(C)C(=O)c1cc(Cl)cc(Cl)c1	x	-88*	-2	x
C[C@H]1CN([C@@H](C)CO)C(=O)c2cccc(N(C)C)c2O[C@H]1CN(C)S(=O)(=O)c1cn(C)cn1	x	12	-1	-28
O=C(Nc1ccccc1)N1C[C@@H]2N[C@H](C1)[C@@H]2c1ccc(/C=C/c2ccccc2)cc1	x	-89*	-3	x
SMILES	IDH1 mut inh	Pf Dd2 growth	GASC1 inh	T cruzi growth
C[C@@H]1CCCCO[C@H](CN(C)CC2CC2)[C@H](C)CN([C@H](C)CO)C(=O)c2cc(NC(=O)Nc3ccc(C(F)(F)F)cc3)ccc2O1	x	-82*	-4	91
C[C@H]1CN([C@@H](C)CO)C(=O)Cc2cc(NC(=O)Nc3ccc(C(F)(F)F)cc3)ccc2O[C@@H]1CN(C)C(=O)Nc1ccc2c(c1)OCO2	1	-93*	-4	x
C[C@H]1CN([C@@H](C)CO)C(=O)c2cccc(NS(=O)(=O)c3cccs3)c2O[C@@H]1CN(C)S(=O)(=O)c1ccccc1	-1	21	0	-15
N#C[C@H]1[C@@H](c2ccc(-c3cccc(F)c3)cc2)[C@@H](CO)N1c1nc(-c2ccccc2)cs1	x	25	2	94
C[C@@H]1CCCCO[C@H](CN(C)C(=O)Nc2ccc(F)cc2)[C@H](C)CN([C@H](C)CO)C(=O)c2cc(NS(=O)(=O)c3ccccc3)ccc2O1	1	-91*	0	60
C[C@@H]1CN([C@@H](C)CO)C(=O)c2cccc(NC(=O)C3CC3)c2O[C@H]1CN(C)Cc1ccc(-c2ccccc2)cc1	x	-89*	-1	59
COc1ccc(NC(=O)Nc2ccc3c(c2)CC(=O)N([C@H](C)CO)C[C@@H](C)[C@@H](CN(C)Cc2ccc(C(=O)Nc4ccccc4N)cc2)O3)cc1	0	-68	14	x
COc1cccc(-c2ccc(C3[C@@H]4CN(Cc5cccc(F)c5)C[C@H]3N4)cc2)c1 (stereo partly drawn)	x	-66	3	x
C[C@@H]1CN([C@@H](C)CO)C(=O)c2cccc(NC(=O)c3cnccn3)c2O[C@H]1CN(C)Cc1ccc(Cl)c(Cl)c1	0	-83*	-2	77
C[C@@H]1CCCCO[C@H](CN(C)Cc2ccccc2)[C@@H](C)CN([C@H](C)CO)C(=O)c2cc(NC(=O)CCCCCC(=O)Nc3ccccc3N)ccc2O1	x	-83*	-1	x
Nc1nonc1C(=O)NCCNCc1ccc(F)cc1	0	x	x	x
C[C@H]1CN([C@@H](C)CO)C(=O)c2cccc(NS(=O)(=O)c3ccc(F)cc3)c2O[C@H]1CN(C)Cc1ccc(C(=O)Nc2ccccc2N)cc1	x	-88*	1	x
C[C@@H]1CCCCO[C@@H](CN(C)C(=O)Nc2ccc3c(c2)OCO3)[C@@H](C)CN([C@@H](C)CO)C(=O)c2cc(NC(=O)Nc3ccc(F)cc3)ccc2O1	2	-83*	0	25
COc1ccc2c3c(n(C)c2c1)[C@@H](CO)N(S(C)(=O)=O)CC31CCN(C(=O)CN(C)C)CC1	x	-89*	0	x
